Sampled rows, rich in hits. Any-hit rate of the full collection: about 1.8%.
NR1D1 modulator: Rev-erb alpha (human) modulation; Rev-erbα–FITC-DNA binding, fluorescence polarization, 90 min; activity, % at 10 µM; 370,000 tested, 0.79% active; AID 1259318;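 active = activity above about 14%, limit read from the data; passing the limit was not always enough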;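 also: 0% = DMSO wells with 35 nM protein and 100% = DMSO wells with 750 nM protein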
PG9 binder: PG9 antibody binding by small molecule. TR-FRET gp120-PG9 antibody binding. inhibition, % at 6.7 µM. AID 624416. 360,000 tested, 0.43% active; in the data active = inhibition above about 8.5%
Tb MetRS inh: Trypanosoma brucei MetRS inhibition. 360,000 tested, 0.4% active. purified T. brucei MetRS, ATP depletion, Kinase-Glo luminescence. inhibition, % at 11.9 µM;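 active = inhibition above a per-plate cutoff of the control wells' mean inhibition plus 3 SD, cut at about 5.5% in these data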;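 also: 0% = DMSO wells median and 100% = median of wells with control inhibitor compound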
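Test system: purified T. brucei MetRS enzyme. Also added: ATP, methionine and E. coli bulk tRNA substrates. Compound: 11.9 µM single point. Schedule: 15 min enzyme-compound preincubation, 2 h reaction, 10 min detection, 25 °C. Signal: luciferase luminescence of residual ATP, Kinase-Glo. Evaluation: percent inhibition versus plate control medians. Controls: DMSO wells, low control.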
Rin1 Abl inh: inhibitors of human Rin1-Abl protein interaction; inhibition, % at 7.35 µM; TR-FRET Rin1/Abl binding, biochemical; AID 588664; 360,000 tested, 0.4% active; in the data active = inhibition above about 5%, passing the limit was not always enough
Tb MetRS conf: confirmation of Trypanosoma brucei MetRS inhibitors. inhibition, % at 11.9 µM. 1,400 tested, 93% active. T. brucei MetRS enzyme, luminescence (ATP depletion). shares compounds with Tb MetRS inh; in the data active = inhibition above about 7%
Jurkat cytotox: Jurkat T cell cytotoxicity for MetRS hits; inhibition, % at 8.3 µM; shares compounds with Tb MetRS inh; 1,400 tested, 12% active; Jurkat cells viability, ATP luminescence; in the data active = inhibition above about 15%;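 also: 0% = vehicle and 100% = reference inhibitor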
TbMetRS FP orth: T. brucei MetRS inhibition, orthogonal assay. shares compounds with Tb MetRS inh. purified T. brucei MetRS, fluorescence polarization. inhibition, % at 11.9 µM. 1,400 tested, 44% active. AID 651607; in the data active = inhibition above about 17%;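 also: 0% = vehicle wells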
The depositor's hits bear a star; . = no result shown.

SMILES	NR1D1 modulator	PG9 binder	Tb MetRS inh	Rin1 Abl inh	Tb MetRS conf	Jurkat cytotox	TbMetRS FP orth
CCOC(=O)c1sc2nc(C)nc(NCc3ccc(F)cc3)c2c1C	1	0	0	-3	.	.	.
Cc1ccc(C(=O)N2CCN(S(=O)(=O)c3ccc(Br)cc3)CC2)o1	-3	0	-1	-2	.	.	.
Cc1ccc(NC(=O)CN(C)C(=O)c2ccc(-n3cncn3)c([N+](=O)[O-])c2)cc1	-6	2	10*	0	38*	-1	16
CC(C)C[C@@H](CNCC(=O)[C@H](Cc1c[nH]c2ccccc12)NC(=O)c1[nH]cnc1C(=O)N[C@@H](C)CN)NC(=O)c1nc[nH]c1C(=O)N[C@@H](C)C(=O)O	-6	-2	23*	1	37*	-1	10
CC1=NN(c2ccccc2)C(=O)/C1=C\c1cn(-c2ccccc2)nc1C	-1	-2	1	-1	.	.	.
O=C(NCc1ccccc1)OC1CCC12CCC(c1ccccc1)CC2 (configuration not stated)	6	.	.	.	.	.	.
CC(CNC(=O)c1ccc(C#N)cc1)NC(=O)c1ccc(C#N)cc1 (configuration not stated)	-5	-3	0	-1	.	.	.
Fc1ccccc1CSc1nc2ncc(Br)cc2[nH]1	4	-7	5.9*	0	14*	-4	17*
CCCCNC(=O)C1C(c2ccc(C(F)(F)F)cc2)=Nc2ccccc2N1C(=O)c1ccc2nc(C)[nH]c2c1 (configuration not stated)	3	3	0	.	.	.	.
CC(=O)[C@H]1CCC2C3CCC4=CC(=O)CC[C@]4(C)C3CC[C@@]21C (some centres not stated)	-2	.	.	.	.	.	.
CCOC(=O)c1cc(C)nnc1C(=O)OCC	-5	0	0	0	.	.	.
CC1(C)CC(N2CCN(CCO)CC2)=CC(=S)N1	-4	-1	6.2*	3	3	0	-3
COC(=O)[C@]12C[C@H](CC(=O)NCc3ccc(C)o3)C(=O)N(Cc3ccccc3)C1=C[C@H](C1CCCC1)O[C@@H]2C	-8	2	.	.	.	.	.
CCCCn1c(N)c(N(CCOC)C(=O)c2cccc(S(=O)(=O)N3CCCCCC3)c2)c(=O)[nH]c1=O	-5	2	0	4	.	.	.
Cn1c(-c2cc(Cl)ccc2O)nc2c1c(=O)[nH]c(=O)n2Cc1ccccc1	3	0	-1	5	.	.	.
Cn1c(=O)c2ncn(CC(=O)NCCOc3ccccc3)c2n(C)c1=O	2	0	0	1	.	.	.
O=C(N/N=C/c1ccc(-c2ccc(S(=O)(=O)Nc3ncccn3)cc2)o1)c1cc2ccccc2cc1O	-5	-1	6.8*	0	30*	-4	27*
COc1cccc(C2c3[nH]c4ccccc4c3C[C@H]3C(=O)N(C4CC4)CC(=O)N23)c1 (some centres not stated)	-18	2	16*	3	30*	8	22*
O=C(C(=O)N1CCN(c2ccccc2F)CC1)c1c[nH]c2ccccc12	-1	0	7.3*	-1	11*	6	3
O=C(Nc1ccc2c(c1)OCO2)C1CC(c2cccc(Br)c2)=NO1 (configuration not stated)	2	-2	0	-1	.	.	.
O=c1[nH]c(CSc2ncnc3sccc23)nc2cc(C(F)(F)F)ccc12	7	0	1	0	.	.	.
CC(C)CNc1cccc2c1S(=O)(=O)N[C@@H](Cc1ccccc1)CO2	-2	-1	.	.	.	.	.
C[C@H](CCC(=O)O)[C@H]1CCC2C3C(CC[C@@]21C)[C@@]1(C)CC[C@@H](O)C[C@H]1C[C@H]3O (some centres not stated)	-2	.	.	.	.	.	.
CCOC(=O)CNC(=O)CSc1nc2c(C)cccc2cc1CC	-2	5	0	-102	.	.	.
Cn1nc(C(F)(F)F)c(-c2cccc(C(F)(F)F)c2)c1NC(=O)Nc1ccc(F)cc1	6	-1	41*	0	58*	10	38*
Cc1ccc2nc(SCC(=O)NCc3ccc(F)cc3)[nH]c2c1	4	1	18*	4	22*	-1	6
CCO[C@H]1OC(C(=O)NCc2nc3ccccc3[nH]2)=C[C@@H](c2ccc(Br)cc2)[C@@H]1CCCO	-1	3	38*	-1	80*	-3	57*
O=C(c1cc(C2CC2)on1)N(C1CCCCC1)C1CCCCC1	2	.	.	.	.	.	.
